# Measurements as given in ChEMBL document CHEMBL3739335, “Phosphonooxymethyl Prodrug of Triptolide: Synthesis, Physicochemical Characterization, and Efficacy in Human Colon Adenocarcinoma and Ovarian Cancer Xenografts” (J Med Chem, 2015).
# Columns and labels:
# [1] = Chemical stability of the compound in buffer assessed as compound remaining at pH 4 after 4 hrs by HPLC analysis; assay type: physicochemical; conditions: read-out: Stability
# Mus musculus = assay: Toxicity in athymic nude mouse xenografted with human HT-29 cells assessed as mortality at 0.9 mg/kg, ip administered for 2 weeks; assay type: organism-based; conditions: in vivo, 336 h
# [2] = Stability of the compound in simulated gastric fluid assessed as compound remaining after 24 hrs by HPLC analysis
# [3] = Chemical stability of the compound in buffer assessed as compound remaining at pH 9 after 4 hrs by HPLC analysis; assay type: physicochemical; conditions: read-out: Stability
# [4] = Half life of the compound in buffer at 4 degC at pH 7.4; assay type: physicochemical
# Method in brief: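 Pseudo-first-order kobsd at each temperature was fitted to an Arrhenius plot, which was extrapolated to 25 and 4 °C. t1/2 and t90 (time for 10% loss) were calculated from the extrapolated kobsd.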
# [5] = Chemical stability of the compound in buffer assessed as compound remaining at pH 4 after 24 hrs by HPLC analysis; assay type: physicochemical; conditions: read-out: Stability
# [6] = Chemical stability of the compound in buffer assessed as compound remaining at pH 2 after 2 hrs by HPLC analysis; assay type: physicochemical; conditions: read-out: Stability
# [7] = Chemical stability of the compound in buffer assessed as compound remaining at pH 2 after 4 hrs by HPLC analysis; assay type: physicochemical; conditions: read-out: Stability
# [8] = Chemical stability of the compound in buffer assessed as compound remaining at pH 7.4 after 4 hrs by HPLC analysis; assay type: physicochemical; conditions: read-out: Stability
# [9] = Chemical stability of the compound in buffer assessed as pseudo-first-order rate constant at 60 degC at pH 7.4 by Arrhenius plot analysis; assay type: physicochemical
# [10] = Chemical stability of the compound in buffer assessed as compound remaining at pH 1 after 8 hrs by HPLC analysis; assay type: physicochemical; conditions: read-out: Stability
# [11] = Chemical stability of the compound in buffer assessed as compound remaining at pH 6 after 4 hrs by HPLC analysis; assay type: physicochemical; conditions: read-out: Stability
compound,measurement,setting,value
CC(C)[C@]12O[C@H]1[C@@H]1O[C@]13[C@]1(O[C@H]1C[C@H]1C4=C(CC[C@@]13C)C(=O)OC4)[C@@H]2OCOP(=O)([O-])[O-].[Na+].[Na+] [MINNELIDE],remaining at 4 h,[1],100%
same,Activity,Mus musculus,Toxic
same,remaining at 24 h,[2],0%
same,remaining at 4 h,[3],100%
same,t1/2,[4],12.2 yr
same,remaining at 24 h,[5],99%
same,remaining at 2 h,[6],97%
same,remaining at 4 h,[7],95%
same,remaining at 4 h,[8],100%
same,K,[9],0.002482 h⁻¹
same,remaining at 8 h,[10],39%
same,remaining at 4 h,[11],100%
